Calls of active or inactive are those of the source. No cut-off for these calls is given here.
Assays:
Assay type in all cases: functional
Enterococcus faecalis [1] = test: Antimicrobial activity against Enterococcus faecalis ATCC 29212 after 18 hrs by agar-well diffusion assay
Method in brief: (§1)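 Organisms suspended in Mueller Hinton broth, diluted to about 10⁶ cfu/mL, and flood-inoculated onto Mueller Hinton agar, then dried. Samples dissolved in DMSO were added to 5 mm wells cut in the agar. Plates were incubated 18 h at 35 °C, and inhibition zones were measured. Ampicillin was the standard drug, with a DMSO solvent control.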

[2] = tested on: Yersinia pseudotuberculosis; test: Antimicrobial activity against Yersinia pseudotuberculosis ATCC 911 after 18 hrs by agar-well diffusion assay
Method in brief: (§2)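 Bacteria were suspended in Mueller Hinton broth at about 10⁶ cfu/mL and flood-inoculated onto Mueller Hinton agar, then dried. Samples in DMSO went into 5-mm cork-bored wells. Plates were incubated 18 h at 35 °C and the zone of inhibition was read. Ampicillin was the standard, with a DMSO solvent control.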

Pseudomonas aeruginosa [3] = test: Antimicrobial activity against Pseudomonas aeruginosa ATCC 27853 after 18 hrs by agar-well diffusion assay; method in brief: as §1
Candida tropicalis [4] = test: Antimicrobial activity against Candida tropicalis ATCC 13803 after 18 hrs by agar-well diffusion assay
Method in brief: (§3)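 Yeast suspended in Mueller Hinton broth at about 10⁶ cfu/mL and flood-inoculated onto Sabouraud dextrose agar, then dried. Samples dissolved in DMSO were placed in 5 mm wells bored in the agar. After 18 h at 35 °C, the zone of inhibition was measured. Fluconazole was the standard drug, with a DMSO solvent control.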

Escherichia coli [5] = test: Antimicrobial activity against Escherichia […] after 18 hrs by agar-well diffusion assay; method in brief: as §1
Bacillus cereus [6] = test: Antimicrobial activity against Bacillus cereus 702 Roma after 18 hrs by agar-well diffusion assay; method in brief: as §1
Candida albicans [7] = test: Antimicrobial activity against Candida albicans ATCC 60193 after 18 hrs by agar-well diffusion assay; method in brief: as §3
Staphylococcus aureus [8] = test: Antimicrobial activity against Staphylococcus aureus ATCC […] after 18 hrs by agar-well diffusion assay; method in brief: as §1
Candida tropicalis [9] = test: Antimicrobial activity against Candida tropicalis ATCC 13803 at 5 ug after 18 hrs by agar-well diffusion assay
Method in brief: (§4)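 Yeasts were suspended in Mueller Hinton broth at about 10⁶ cfu/mL and flood-inoculated onto Sabouraud dextrose agar, then dried. Samples in DMSO went into 5-mm wells. Plates were incubated 18 h at 35 °C and inhibition zones were measured. Fluconazole was the standard, with a DMSO solvent control.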

Candida albicans [10] = test: Antimicrobial activity against Candida albicans ATCC 60193 at 5 ug after 18 hrs by agar-well diffusion assay; method in brief: as §4
Bacillus cereus [11] = test: Antimicrobial activity against Bacillus cereus 702 Roma at 10 ug after 18 hrs by agar-well diffusion assay; details: read-out: IZ; method in brief: as §1
[12] = tested on: Yersinia pseudotuberculosis; test: Antimicrobial activity against Yersinia pseudotuberculosis ATCC 911 at 10 ug after 18 hrs by agar-well diffusion assay; details: ATCC 911, 18 h, read-out: IZ; method in brief: as §2
Pseudomonas aeruginosa [13] = test: Antimicrobial activity against Pseudomonas aeruginosa ATCC 27853 at 10 ug after 18 hrs by agar-well diffusion assay; details: ATCC 27853, 18 h, read-out: IZ; method in brief: as §1
Escherichia coli [14] = test: Antimicrobial activity against Escherichia […] at 10 ug after 18 hrs by agar-well diffusion assay; details: read-out: IZ; method in brief: as §2
Enterococcus faecalis [15] = test: Antimicrobial activity against Enterococcus faecalis ATCC 29212 at 10 ug after 18 hrs by agar-well diffusion assay; details: ATCC 29212, 18 h, read-out: IZ; method in brief: as §1
Staphylococcus aureus [16] = test: Antimicrobial activity against Staphylococcus aureus ATCC […] at 10 ug after 18 hrs by agar-well diffusion assay; details: ATCC 25923, 18 h, read-out: IZ; method in brief: as §1

Cc1ccc(-c2nn(Cc3nn(CNCCN4CCOCC4)c(=S)n3-c3ccccc3)c(=O)n2N)cc1
inhibition zone (IZ) (Enterococcus faecalis [1]): inactive
inhibition zone (IZ) [2]: inactive
inhibition zone (IZ) (Pseudomonas aeruginosa [3]): inactive
inhibition zone (IZ) (Candida tropicalis [4]): inactive
inhibition zone (IZ) (Escherichia coli [5]): inactive
inhibition zone (IZ) (Bacillus cereus [6]): inactive
inhibition zone (IZ) (Candida albicans [7]): inactive
inhibition zone (IZ) (Staphylococcus aureus [8]; ATCC 25923): inactive

Cc1ccc(-c2nn(CC(=O)NNC(=S)Nc3ccccc3)c(=O)n2N)cc1
inhibition zone (IZ) (Enterococcus faecalis [1]): inactive
inhibition zone (IZ) [2]: inactive
inhibition zone (IZ) (Pseudomonas aeruginosa [3]): inactive
inhibition zone (IZ) (Candida tropicalis [4]): inactive
inhibition zone (IZ) (Escherichia coli [5]): inactive
inhibition zone (IZ) (Bacillus cereus [6]): inactive
inhibition zone (IZ) (Candida albicans [7]): inactive
inhibition zone (IZ) (Staphylococcus aureus [8]): 6 mm

COc1ccc(NC(=S)NNC(=O)Cn2nc(-c3ccc(C)cc3)n(N)c2=O)cc1
inhibition zone (IZ) (Enterococcus faecalis [1]): 28 mm
inhibition zone (IZ) [2]: 25 mm
inhibition zone (IZ) (Pseudomonas aeruginosa [3]): 35 mm
inhibition zone (IZ) (Candida tropicalis [4]): inactive
inhibition zone (IZ) (Escherichia coli [5]): 24 mm
inhibition zone (IZ) (Bacillus cereus [6]): 22 mm
inhibition zone (IZ) (Candida albicans [7]): inactive
inhibition zone (IZ) (Staphylococcus aureus [8]): 28 mm

Cc1ccc(-c2nn(Cc3nnc(N(C)c4ccccc4)s3)c(=O)n2N)cc1
inhibition zone (IZ) (Enterococcus faecalis [1]): inactive
inhibition zone (IZ) [2]: inactive
inhibition zone (IZ) (Pseudomonas aeruginosa [3]): inactive
inhibition zone (IZ) (Candida tropicalis [4]): 6 mm
inhibition zone (IZ) (Escherichia coli [5]): inactive
inhibition zone (IZ) (Bacillus cereus [6]): 7 mm
inhibition zone (IZ) (Candida albicans [7]): inactive
inhibition zone (IZ) (Staphylococcus aureus [8]; ATCC 25923): inactive

OC(Cn1cncn1)(Cn1cncn1)c1ccc(F)cc1F [FLUCONAZOLE]
zone of inhibition at 5 µg/disc (Candida tropicalis [9]; ATCC 13803, 18 h, read-out: IZ): 25 mm
zone of inhibition at 5 µg/disc (Candida albicans [10]; ATCC 60193, 18 h, read-out: IZ): 25 mm

COc1ccc(-n2c(S)nnc2Cn2nc(-c3ccc(C)cc3)n(N)c2=O)cc1
inhibition zone (IZ) (Enterococcus faecalis [1]): 25 mm
inhibition zone (IZ) [2]: 22 mm
inhibition zone (IZ) (Pseudomonas aeruginosa [3]): 30 mm
inhibition zone (IZ) (Candida tropicalis [4]): inactive
inhibition zone (IZ) (Escherichia coli [5]): 28 mm
inhibition zone (IZ) (Bacillus cereus [6]): 25 mm
inhibition zone (IZ) (Candida albicans [7]): inactive
inhibition zone (IZ) (Staphylococcus aureus [8]): 30 mm

CCSc1nnc(Cn2nc(-c3ccc(C)cc3)n(N)c2=O)n1-c1ccc(F)cc1
inhibition zone (IZ) (Enterococcus faecalis [1]): inactive
inhibition zone (IZ) [2]: inactive
inhibition zone (IZ) (Pseudomonas aeruginosa [3]): inactive
inhibition zone (IZ) (Candida tropicalis [4]): 6 mm
inhibition zone (IZ) (Escherichia coli [5]): inactive
inhibition zone (IZ) (Bacillus cereus [6]): 9 mm
inhibition zone (IZ) (Candida albicans [7]): 6 mm
inhibition zone (IZ) (Staphylococcus aureus [8]): 8 mm

Cc1ccc(-c2nn(Cc3nnc(S)n3-c3ccc(F)cc3)c(=O)n2/N=C/c2ccc(F)cc2)cc1
inhibition zone (IZ) (Enterococcus faecalis [1]): 20 mm
inhibition zone (IZ) [2]: 22 mm
inhibition zone (IZ) (Pseudomonas aeruginosa [3]): 30 mm
inhibition zone (IZ) (Candida tropicalis [4]): inactive
inhibition zone (IZ) (Escherichia coli [5]): 25 mm
inhibition zone (IZ) (Bacillus cereus [6]): 20 mm
inhibition zone (IZ) (Candida albicans [7]): inactive
inhibition zone (IZ) (Staphylococcus aureus [8]): 24 mm

COc1ccc(/C=N/n2c(-c3ccc(C)cc3)nn(Cc3nnc(S)n3-c3ccc(F)cc3)c2=O)cc1
inhibition zone (IZ) (Enterococcus faecalis [1]): 24 mm
inhibition zone (IZ) [2]: 30 mm
inhibition zone (IZ) (Pseudomonas aeruginosa [3]): 35 mm
inhibition zone (IZ) (Candida tropicalis [4]): inactive
inhibition zone (IZ) (Escherichia coli [5]): 30 mm
inhibition zone (IZ) (Bacillus cereus [6]): 22 mm
inhibition zone (IZ) (Candida albicans [7]): inactive
inhibition zone (IZ) (Staphylococcus aureus [8]): 26 mm

COc1ccc(Nc2nnc(Cn3nc(-c4ccc(C)cc4)n(N)c3=O)s2)cc1
inhibition zone (IZ) (Enterococcus faecalis [1]): 20 mm
inhibition zone (IZ) [2]: 22 mm
inhibition zone (IZ) (Pseudomonas aeruginosa [3]): >30 mm
inhibition zone (IZ) (Candida tropicalis [4]): inactive
inhibition zone (IZ) (Escherichia coli [5]): 30 mm
inhibition zone (IZ) (Bacillus cereus [6]): 23 mm
inhibition zone (IZ) (Candida albicans [7]): inactive
inhibition zone (IZ) (Staphylococcus aureus [8]): 28 mm

CSc1nnc(Cn2nc(-c3ccc(C)cc3)n(N)c2=O)n1-c1ccccc1
inhibition zone (IZ) (Enterococcus faecalis [1]): inactive
inhibition zone (IZ) [2]: inactive
inhibition zone (IZ) (Pseudomonas aeruginosa [3]): inactive
inhibition zone (IZ) (Candida tropicalis [4]): inactive
inhibition zone (IZ) (Escherichia coli [5]): inactive
inhibition zone (IZ) (Bacillus cereus [6]): inactive
inhibition zone (IZ) (Candida albicans [7]): inactive
inhibition zone (IZ) (Staphylococcus aureus [8]; ATCC 25923): inactive

Cc1ccc(-c2nn(Cc3nn(CN4CCN(C)CC4)c(=S)n3-c3ccc(F)cc3)c(=O)n2/N=C/c2ccc(F)cc2)cc1
inhibition zone (IZ) (Enterococcus faecalis [1]): inactive
inhibition zone (IZ) [2]: inactive
inhibition zone (IZ) (Pseudomonas aeruginosa [3]): inactive
inhibition zone (IZ) (Candida tropicalis [4]): inactive
inhibition zone (IZ) (Escherichia coli [5]): inactive
inhibition zone (IZ) (Bacillus cereus [6]): 8 mm
inhibition zone (IZ) (Candida albicans [7]): inactive
inhibition zone (IZ) (Staphylococcus aureus [8]; ATCC 25923): inactive

Cc1ccc(-c2nn(Cc3nnc(S)n3-c3ccccc3)c(=O)n2/N=C/c2ccc(F)cc2)cc1
inhibition zone (IZ) (Enterococcus faecalis [1]): 20 mm
inhibition zone (IZ) [2]: 25 mm
inhibition zone (IZ) (Pseudomonas aeruginosa [3]): 30 mm
inhibition zone (IZ) (Candida tropicalis [4]): inactive
inhibition zone (IZ) (Escherichia coli [5]): 25 mm
inhibition zone (IZ) (Bacillus cereus [6]): 20 mm
inhibition zone (IZ) (Candida albicans [7]): inactive
inhibition zone (IZ) (Staphylococcus aureus [8]): 28 mm

Cc1ccc(-c2nn(Cc3nnc(Nc4ccc(F)cc4)s3)c(=O)n2N)cc1
inhibition zone (IZ) (Enterococcus faecalis [1]): inactive
inhibition zone (IZ) [2]: inactive
inhibition zone (IZ) (Pseudomonas aeruginosa [3]): inactive
inhibition zone (IZ) (Candida tropicalis [4]): inactive
inhibition zone (IZ) (Escherichia coli [5]): inactive
inhibition zone (IZ) (Bacillus cereus [6]): inactive
inhibition zone (IZ) (Candida albicans [7]): inactive
inhibition zone (IZ) (Staphylococcus aureus [8]; ATCC 25923): inactive

Cc1ccc(-c2nn(Cc3nn(CN4CCN(C)CC4)c(=S)n3-c3ccccc3)c(=O)n2N)cc1
inhibition zone (IZ) (Enterococcus faecalis [1]): inactive
inhibition zone (IZ) [2]: inactive
inhibition zone (IZ) (Pseudomonas aeruginosa [3]): inactive
inhibition zone (IZ) (Candida tropicalis [4]): inactive
inhibition zone (IZ) (Escherichia coli [5]): inactive
inhibition zone (IZ) (Bacillus cereus [6]): inactive
inhibition zone (IZ) (Candida albicans [7]): inactive
inhibition zone (IZ) (Staphylococcus aureus [8]; ATCC 25923): inactive

Cc1ccc(-c2nn(Cc3nnc(S)n3-c3ccc(F)cc3)c(=O)n2N)cc1
inhibition zone (IZ) (Enterococcus faecalis [1]): 30 mm
inhibition zone (IZ) [2]: 26 mm
inhibition zone (IZ) (Pseudomonas aeruginosa [3]): 35 mm
inhibition zone (IZ) (Candida tropicalis [4]): inactive
inhibition zone (IZ) (Escherichia coli [5]): 30 mm
inhibition zone (IZ) (Bacillus cereus [6]): 25 mm
inhibition zone (IZ) (Candida albicans [7]): inactive
inhibition zone (IZ) (Staphylococcus aureus [8]): 26 mm

Cc1ccc(-c2nn(Cc3nnc(Nc4ccccc4)s3)c(=O)n2N)cc1
inhibition zone (IZ) (Enterococcus faecalis [1]): inactive
inhibition zone (IZ) [2]: inactive
inhibition zone (IZ) (Pseudomonas aeruginosa [3]): inactive
inhibition zone (IZ) (Candida tropicalis [4]): inactive
inhibition zone (IZ) (Escherichia coli [5]): inactive
inhibition zone (IZ) (Bacillus cereus [6]): inactive
inhibition zone (IZ) (Candida albicans [7]): inactive
inhibition zone (IZ) (Staphylococcus aureus [8]; ATCC 25923): inactive

CC1(C)S[C@@H]2[C@H](NC(=O)[C@H](N)c3ccccc3)C(=O)N2[C@H]1C(=O)O [AMPICILLIN]
zone of inhibition at 10 µg/disc (Bacillus cereus [11]): 15 mm
inhibition zone (IZ) (Candida tropicalis [9]): inactive
inhibition zone (IZ) (Candida albicans [10]): inactive
zone of inhibition at 10 µg/disc [12]: 18 mm
zone of inhibition at 10 µg/disc (Pseudomonas aeruginosa [13]): 18 mm
zone of inhibition at 10 µg/disc (Escherichia coli [14]): 10 mm
zone of inhibition at 10 µg/disc (Enterococcus faecalis [15]): 10 mm
zone of inhibition at 10 µg/disc (Staphylococcus aureus [16]): 35 mm

Cc1ccc(-c2nn(Cc3nnc(S)n3-c3ccccc3)c(=O)n2N)cc1
inhibition zone (IZ) (Enterococcus faecalis [1]): 20 mm
inhibition zone (IZ) [2]: 22 mm
inhibition zone (IZ) (Pseudomonas aeruginosa [3]): 30 mm
inhibition zone (IZ) (Candida tropicalis [4]): inactive
inhibition zone (IZ) (Escherichia coli [5]): 25 mm
inhibition zone (IZ) (Bacillus cereus [6]): 20 mm
inhibition zone (IZ) (Candida albicans [7]): inactive
inhibition zone (IZ) (Staphylococcus aureus [8]): 24 mm

COc1ccc(-n2c(Cn3nc(-c4ccc(C)cc4)n(N)c3=O)nnc2SC)cc1
inhibition zone (IZ) (Enterococcus faecalis [1]): inactive
inhibition zone (IZ) [2]: inactive
inhibition zone (IZ) (Pseudomonas aeruginosa [3]): inactive
inhibition zone (IZ) (Candida tropicalis [4]): inactive
inhibition zone (IZ) (Escherichia coli [5]): inactive
inhibition zone (IZ) (Bacillus cereus [6]): inactive
inhibition zone (IZ) (Candida albicans [7]): inactive
inhibition zone (IZ) (Staphylococcus aureus [8]; ATCC 25923): inactive

Cc1ccc(-c2nn(CC(=O)NNC(=S)Nc3ccc(F)cc3)c(=O)n2N)cc1
inhibition zone (IZ) (Enterococcus faecalis [1]): 30 mm
inhibition zone (IZ) [2]: 28 mm
inhibition zone (IZ) (Pseudomonas aeruginosa [3]): 35 mm
inhibition zone (IZ) (Candida tropicalis [4]): inactive
inhibition zone (IZ) (Escherichia coli [5]): 34 mm
inhibition zone (IZ) (Bacillus cereus [6]): 22 mm
inhibition zone (IZ) (Candida albicans [7]): inactive
inhibition zone (IZ) (Staphylococcus aureus [8]): 30 mm
